Holding throughout (type): functional
Test [1] deals with Pectinophora gossypiella. Kind of test: Antifeedant activity against second-instar larvae of Pectinophora gossypiella (pink bollworm) assessed as concentration required for 50 % protection of host plant substrate after 48 hr by leaf disk assay. The essentials:
(§1)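 Leaf disks (1 cm²) punched from glandless cotton cultivar, randomized, 12 per Petri dish on moistened filter paper; alternate disks treated on upper surface with 25 μL acetone or 0–100 μg sample in 25 μL acetone. Three larvae per dish, 22 °C, dark, 48 h; percent disk area eaten vs control scored visually. PC50/PC95 = ca. 50/95% protection; triplicate on separate occasions, mean.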

In test [2] the test system is Pectinophora gossypiella. Kind of test: Antifeedant activity against second-instar larvae of Pectinophora gossypiella (pink bollworm) assessed as concentration required for 95 % protection of host plant substrate after 48 hr by leaf disk assay. A digest of the protocol: as §1
Test [3] concerns Spodoptera frugiperda. Kind of test: Antifeedant activity against second-instar larvae of Spodoptera frugiperda (fall armyworm) assessed as concentration required for 95 % protection of host plant substrate after 48 hr by leaf disk assay. A digest of the protocol: as §1
Test [4] has as its system Spodoptera frugiperda. Kind of test: Antifeedant activity against second-instar larvae of Spodoptera frugiperda (fall armyworm) assessed as concentration required for 50 % protection of host plant substrate after 48 hr by leaf disk assay. A digest of the protocol:
as §1

Molecules are shown by their SMILES.

For `CC(=O)O[C@H]1[C@H](OC(C)=O)[C@]2(C)[C@@H](c3ccoc3)C[C@@H]3O[C@@]32[C@@]2(C)[C@H](OC(=O)Cc3ccccc3)C[C@H]3C(C)(C)O[C@]4(O)C(=O)CC[C@]34[C@@H]12` [DUMNIN], the PC50 in test [1] amounted to 1 µg/mL. Moreover, in test [2], the PC95 stood at 16 µg/mL.

For the compound `CC(=O)O[C@H]1[C@H](OC(C)=O)[C@@]2(C)C(=CC[C@@H]2c2ccoc2)[C@@]2(C)C(=O)C[C@H]3C(C)(C)O[C@]4(O)C(=O)CC[C@]34[C@@H]12` [DUMSENIN], the PC95 in test [3] was determined as 4 µg/mL; in test [2], 8 µg/mL. Also, the PC50 came to 1 µg/mL in test [4] and 2 µg/mL in test [1].

For the compound `CC(=O)O[C@H]1[C@H](OC(C)=O)[C@]2(C)[C@@H](c3ccoc3)C[C@@H]3O[C@@]32[C@@]2(C)[C@H](OC(=O)CC(C)C)C[C@H]3C(C)(C)O[C@]4(O)C(=O)CC[C@]34[C@@H]12` [DUMSIN], the PC50 in test [1] was 1 µg/mL. The PC95 in test [2] was 8 µg/mL.

For `CC(=O)O[C@@H]1[C@@H]2[C@@]34CC(=O)C[C@@H]3OC(C)(C)[C@@H]4CC(=O)[C@@]2(C)[C@@]23O[C@@H]2C[C@H](c2ccoc2)[C@]3(C)[C@H]1OC(C)=O` [ZUMSIN], the figures for the PC95 in test [3] and in test [2] were 16 µg/mL and 8 µg/mL, respectively. In addition, the PC50 in test [4] amounted to 2 µg/mL; in test [1], 1 µg/mL.

Source of the values: ChEMBL document CHEMBL3045714, “Insect antifeedants from tropical plants: structures of dumnin and dumsenin” (2004).
